Reference: the RNAGym collection of RNA variant scans (doi:10.1126/science.aae0568)
Fewer inactive variants are shown than the library holds.

B1: tRNA (parent)
chain: GUUCCGUUGGCGUAAUGGUAACGCGUCUCCCUCCUAAGGAGAAGACUGCGGGUUCGAGUCCCGUACGGAACG

Variants of: B1
Assay: yeast fitness relative to wild type (ratio to wild type); higher = fitter; tRNA-Arg(CCU), competitive growth, 37 C, YPD
Method in brief: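 Gene amplicons from the start population and from each of six end populations were read by 100-nucleotide paired-end sequencing. Those end populations came from pooled Saccharomyces cerevisiae strains carrying tRNA-Arg(CCU) gene variants at the native locus, competed in YPD at 37°C for 24 hours. Fitness relative to wild type was worked out from changes in genotype frequencies. Genotypes needed ≥ 100 starting reads, and estimates < 0.5 were set to 0.5.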

Row | Variant | yeast fitness
1 | GUUCCGUUGGCGUAACGGUAACGCGUCUUCCUCCUAAGGAGAAGACUGCGGGUUCGAGUCCUGUACGGAACG [U16C C29U C62U] | 0.508
2 | GUUCCGUUGGCGUAACGGUAACGCGUCUCUCUCCUAAGGACAAGACUGCGGGUUCGAGUCCCGUACGGAACG [U16C C30U G41C] | ≤ 0.5
3 | GUUCCGUUGGCGUAACGGUAACGCGUCUCCCUCCUAAGGAGAAGACUGCGGGUUCGAGUACUGUACGGAACG [U16C C60A C62U] | 0.55
4 | GUUCCGUUGGCGUAACGGUAACGCGUCUCCGUCCUAAGGAGAAGACUGCGGGUUCGAGUCCCGUACGGAACG [U16C C31G] | 0.838
5 | GUUCCGUUGGCGUAACGGUAACGCGUCUCCGUCCUAAGAAGAAGACUGCGGGUUCGUGUCCCGUACGGAACG [U16C C31G G39A A57U] | 0.692
6 | GUUCCGUUGGCGUAACGGUAACGCGUCUUCCUCCUAAGGAGAAGACUGCGGGUUCGAGUCCCAUACGGAACG [U16C C29U G63A] | 0.527
7 | GUUCCGUUGGCGUAACGGUAACGCGUCUCCCUCCUAAGGAGAAGAGUGUGGGUUCGAGUCCCGUACGGAACG [U16C C46G C49U] | 0.731
8 | GUUCCGUUGGCGUAACGGUAACGCGUCUCCCUCCUAAGGAGAAGACUGCGGGUUUGAGUCCCGUACGGUACG [U16C C55U A69U] | 0.629
9 | GUUCCGUUGGCGUAACGGUAACGCGUCUCCCUCCUAAGGAGAAGAUUGCGGGUUCGAGUCCCGUACGGAACG [U16C C46U] | 1.05
10 | GUUCCGUUGGCGUAACGGUAACGCGUCUCCCUUCUCAGGAGAAGACUGCGGGUUCCAGUCCCGUACGGAACG [U16C C33U A36C G56C] | ≤ 0.5
11 | GUUCCGUUGGCGUAACGGUAACGCGUCUCCCUCCUAAGGAGAAGACUGCGGGUUCGAGUGCCGUACGGAACG [U16C C60G] | 0.658
12 | GUUCCGUUGGCGUAACGGUAACGCGUCUGCCUCCUAAGGAGAAGACUGCGGGUUCGAGUUCCGUACGGAACG [U16C C29G C60U] | 0.638
13 | GUUCCGUUGGCGUAACGGUAACGCGUCUCUCUCGUAAGGAGAAGACUGCGGGUUCGAGUCCCGUACGGAACG [U16C C30U C34G] | 0.579
14 | GUUCCGUUGGCGUAACGGUAACGCGUCUCCCUGCUAAGCAGAAGACUGCGGGUUCGAGUCCCGUACGGCACG [U16C C33G G39C A69C] | ≤ 0.5
15 | GUUCCGUUGGCGUAACGGUAACGCGUCUACCUCCUAAGGAGAAGACUGCGGGUUGGAGUCCCGUACGGAUCG [U16C C29A C55G A70U] | ≤ 0.5
16 | GUUCCGUUGGCGUAACGGUAACGCGUCUCCCUCCUAAGGAGAAGACUGCGGGUUCGAGUCUCGUACGGAACG [U16C C61U] | 0.93
17 | GUUCCGUUGGCGUAACGGUAACGCGUCUGCCUCCUAAGGAGAAGACUGCGGGUUCGAGUCCCGUACGGAACG [U16C C29G] | 0.619
18 | GUUCCGUUGGCGUAACGGUAACGCGUCUCCCUCCUAAGGAGAAGACUGCGGGUUCGAGUGCCGUGCGGAACG [U16C C60G A65G] | ≤ 0.5
19 | GUUCCGUUGGCGUAACGGUAACGCGUCUCCCUCCUAAGGAGAAGAGUGCGGGUUGGAGUGCCGUACGGAACG [U16C C46G C55G C60G] | 0.615

Row | Variant | yeast fitness
20 | GUUCCGUUGGCGUAACGGUAACGCGUCUGCCUCCUAAGGAGAAGACUGCGGGAUCGAGUCCCGUACGGAACG [U16C C29G U53A] | ≤ 0.5
21 | GUUCCGUUGGCGUAACGGUAACGCGUCUCCCUCCUAAGGAGAAGACUGCGGGUUAGUGUCCCGUACGGAACG [U16C C55A A57U] | ≤ 0.5
22 | GUUCCGUUGGCGUAACGGUAACGCGUCUCCCUCCUAAGGAGAAGACUGCGGGUUAGCGUCCCGUACGGAACG [U16C C55A A57C] | ≤ 0.5
23 | GUUCCGUUGGCGUAACGGUAACGCGUCUCCUUAGAAAGGAGAAGACUGCGGAUUCGAGUCCCGUACAGAACG [U16C C31U C33A C34G U35A G52A G67A] | ≤ 0.5
24 | GUUCCGUUGGCGUAACGGUAACGCGUCUCCCUUCUCAGGAGAAGCCUGCGGGUUCGAGUCCCGGACGGAACG [U16C C33U A36C A45C U64G] | ≤ 0.5
25 | GUUCCGUUGGCGUAACGGUAACGCGUCUCCCUUCUAAGGAGAAGACUGCGGGUUCGGGUCCCCUACGGAACG [U16C C33U A57G G63C] | ≤ 0.5
26 | GUUCCGUUGGCGUAACGGUAACGCGUCUCCUUUCUAAGGAGAAGACUGCGGGUUCGAGUCCCCUACGGAACG [U16C C31U C33U G63C] | ≤ 0.5
27 | GUUCCGUUGGCGUAACGGUAACGCGUCUCCUUCCUAAGGAGAAGACUGCGGGUUUGAGUCCCGUACGGAACG [U16C C31U C55U] | 0.659
28 | GUUCCGUUGGCGUAACGGUAACGCGUCUCCCUCGUAAGGAGAAAACUGCGGGUUCGAGUCCCGUUCGGAACG [U16C C34G G44A A65U] | ≤ 0.5
29 | GUUCCGUUGGCGUAACGGUAACGCGUCUCACUCCUAAGGAGAAGACUGCGGGUUCGAGUCCCGUACGGAACG [U16C C30A] | 0.834
30 | GUUCCGUUGGCGUAACGGUAACGCGUCUCGCUCCUAAGGAGAAGACUGCGGGUUCGAGUCCCGUACGGAACG [U16C C30G] | 0.708
31 | GUUCCGUUGGCGUAACGGUAACGCGUCUCCCUCUUAAGGAGAAGACUGCGGGUUCGAGUCCCGUACGGAACG [U16C C34U] | 0.759
32 | GUUCCGUUGGCGUAACGGUAACGCGUCUCCCUCGUAAGGAGAAGACUGCGGGUUCGAGUCCCGUACGGAACG [U16C C34G] | 0.609
33 | GUUCCGUUGGCGUAACGGUAACGCGUCUCCCUCCUAAGGAGAAGACUGCGGGUUGGAGUCCCGUACGGAACG [U16C C55G] | 0.669
34 | GUUCCGUUGGCGUAACGGUAACGCGUCUCCCUCCUAAGGAGAAGACUGCGGGUUAGAGUCCCGUACGGAACG [U16C C55A] | 0.664
35 | GUUCCGUUGGCGUAACGGUAACGCGUCUCUCUCGUAAGGAGAAGACUGAGGGUUCGAGUCCCGUACGGAUCG [U16C C30U C34G C49A A70U] | ≤ 0.5
36 | GUUCCGUUGGCGUAACGGUAACGCGUCUCCCUCCUAAGGAGAAGAGUGCGGGUUCAAGUCCCGUACGGAACG [U16C C46G G56A] | 0.748
37 | GUUCCGUUGGCGUAACGGUAACGCGUCUCCCUCCUAAGGAGAAGAUUGCGGGUUCGAGUCCCGUACGGCACG [U16C C46U A69C] | 0.783
38 | GUUCCGUUGGCGUAACGGUAACGCGUCUCUCUCCUAAGGAGAAGAAUGCGGGUUCGAGUCCCGUACGGAACG [U16C C30U C46A] | 0.768
